The values that follow come from ChEMBL document CHEMBL5126632, “Balancing Affinity, Selectivity, and Cytotoxicity of Hydrazone-Based G-Quadruplex Ligands for Activation of Interferon β Genes in Cancer Cells” (J Med Chem, 2022).

Series [1] is described as follows: Cytotoxicity against mouse MNMCA1 cells assessed as cell survival preincubated for 24 hrs with compound further incubated for 48 hrs in drug free medium by MTT assay. It counts as functional, cell-based. In a few lines:
(§1)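 Exponentially growing cells seeded and treated 24 h after seeding with increasing concentrations for 24 h. Cells then recovered 48 h in drug-free medium. MTT added for 1 h at 37 °C, formazan dissolved in DMSO, absorbance read at 540 nm. IC50 from linear regression. Means ± SEM of two independent experiments in triplicate.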

Series [2] deals with Quadruplex DNA. The series is described as follows: Stabilization of c-kit1 G4 quadruplex d(DNA AGGGAGGGCGCTGGGAGGAGGG) DNA (unknown origin) assessed as thermal stability by measuring difference in melting temperature t1/2 by circular dichroism spectroscopy (reference value: 54 +/- 0.5 degC). It counts as nucleic-acid assay.
The subject of series [3] is Quadruplex DNA. Kind of series: Stabilization of human Tel26 G4 quadruplex DNA assessed as thermal stability by measuring difference in melting temperature t1/2 by circular dichroism spectroscopy. It counts as nucleic-acid assay. In general terms: Circular dichroism is widely used to follow secondary structure.
Series [4] relates to Quadruplex DNA. Kind of series: Stabilization of c-kit2 G4 quadruplex d(CGGGCGGGCGCTAGGGAGGGT) DNA (unknown origin) assessed as thermal stability by measuring difference in melting temperature t1/2 by circular dichroism spectroscopy (reference value: 61.5 +/- 0.5 degC). The series is classed as nucleic-acid assay.
Series [5] is described as follows: Stabilization of d(CGC GAA TTC GCG TIT CGC GAA TTC GCG) DNA hairpin (unknown origin) assessed as thermal stability by measuring difference in melting temperature t1/2 by circular dichroism spectroscopy (reference value: 75.4 +/- 0.2 degC). In a few lines:
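CD melting of 15 μM annealed hairpin duplex in 5 mM K phosphate pH 7.0 with 20 mM KCl, with or without ligand at 2 molar equiv added to the folded DNA. The signal was followed at 252 nm from 20 to 100 °C at 1 °C/min, with T1/2 taken from a curve fit. ΔT1/2 is relative to DNA alone; duplicate runs, averaged.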

Series [6] deals with Quadruplex DNA. The series is described as follows: Stabilization of c-myc G4 quadruplex d(TTAGGGTTAGGGTTAGGGTTAGGGTT) DNA (unknown origin) assessed as thermal stability by measuring difference in melting temperature t1/2 by circular dichroism spectroscopy (reference value: 72 +/- 0.5 degC). The series is classed as nucleic-acid assay.
The test system of series [7] is U2OS. Kind of series: Induction of DNA damage in human U2OS cells assessed as fold increase in gammaH2AX phosphorylation at […] by measuring fold change at 10 uM incubated for 24 hrs by immunofluorescence microscopy. The series is classed as functional. Summed up: (§2)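 U2OS cells treated 24 h. Fixed with 4% formaldehyde, permeabilized with 0.5% Triton X-100, blocked with 8% BSA, stained with anti-γH2AX (1:500) and Alexa Fluor 594 secondary, DAPI counterstain. Fluorescence microscopy signal quantified as fold over untreated.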

The nature of series [8]: Stabilization of F-c-kit1-T (unknown origin) assessed as difference in melting temperature t1/2 in presence of d(CGC GAA TTC GCG TIT CGC GAA TTC GCG) DNA hairpin (unknown origin) measured at 1:15 G4 to hairpin DNA ratio by FRET assay. Summed up: (§3)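 FRET melting of 0.2 μM prefolded FAM/TAMRA dual-labelled c-kit1 G4 in 5 mM K phosphate pH 7.0 with 20 mM KCl. Ligand was added at 2 molar equiv, with unlabelled hairpin competitor at 3 or 10 μM final (15 or 50 equiv relative to G4). FAM emission was read at 520 nm (excitation 492 nm) while heating at 0.2 °C/min over 15–90 °C. ΔT1/2 is relative to no ligand; at least duplicate, averaged.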

In series [9] the target is Quadruplex DNA. The series is described as follows: Displacement of thiazole orange from c-kit2 G4 quadruplex d(CGGGCGGGCGCTAGGGAGGGT) DNA (unknown origin) assessed as relative affinity by fluorescent intercalator displacement assay. It counts as nucleic-acid assay. In a few lines: (§4)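 G4 DNA at 0.25 μM with 0.5 μM thiazole orange in 5 mM potassium phosphate pH 7.0 containing 20 mM KCl (LiCl for c-myc), 20 °C. Ligand titrated from 0.5 to 20 molar equiv with 3 min equilibration per addition. Excitation 485 nm, emission 500–650 nm. %displacement = 100 − (F/F0×100); DC50 is the concentration displacing 50% TO. Duplicate titrations.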

The nature of series [10]: Stabilization of F-c-kit1-T (unknown origin) assessed as difference in melting temperature t1/2 in presence of d(CGC GAA TTC GCG TIT CGC GAA TTC GCG) DNA hairpin (unknown origin) measured at 1:50 G4 to hairpin DNA ratio by FRET assay. In a few lines: as §3
For series [11], the target named is Quadruplex DNA. The series is described as follows: Binding affinity to c-kit2 G4 quadruplex d(CGGGCGGGCGCTAGGGAGGGT) DNA (unknown origin) assessed as dissociation constant by Microscale thermophoresis analysis. It counts as nucleic-acid assay. In a few lines: (§5)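 MST with Cy5.5-labelled G4 oligonucleotide held at 20 nM, folded in 5 mM potassium phosphate pH 7.0 with 20 mM KCl plus 0.1% Tween. Ligand in 1:2 serial dilution mixed 1:1 with DNA, 20% DMSO final. Kd taken from binding curves.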

Series [12] deals with Quadruplex DNA. The series is described as follows: Displacement of thiazole orange from c-kit1 G4 quadruplex d(DNA AGGGAGGGCGCTGGGAGGAGGG) DNA (unknown origin) assessed as relative affinity by fluorescent intercalator displacement assay. The series is classed as nucleic-acid assay. Summed up: as §4
Series [13] in a line: Genotoxicity in mouse MNMCA1 cells assessed as induction of micronuclei formation measured after 24 hrs by DAPI staining based analysis. It counts as toxicity, cell-based. The settings on record: mnmca1, 24 h.
Series [14] relates to Quadruplex DNA. The series is described as follows: Stabilization of G4 quadruplex DNA in human U2OS cells assessed as BG4 foci formation by measuring fold increase in G4 structure at 10 uM by immunofluorescence microscopy. It counts as cell-based. In a few lines: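 U2OS cells on coverslips treated for […]. Fixed in methanol/acetic acid 3:1, permeabilized with 0.1% Triton X-100, blocked in 2% milk. Stained with 0.5 μg BG4 for 2 h, then anti-FLAG and Alexa Fluor 488 secondary. Signal quantified as fold over untreated.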

The target of series [15] is Quadruplex DNA. Kind of series: Binding affinity to c-kit1 G4 quadruplex d(DNA AGGGAGGGCGCTGGGAGGAGGG) DNA (unknown origin) assessed as dissociation constant by Microscale thermophoresis analysis. The series is classed as nucleic-acid assay. Summed up: as §5
A general note: In MST a laser heats a spot of the sample, and binding alters the fluorescence response.

Series [16] deals with U2OS. The series is described as follows: Induction of DNA damage in human U2OS cells assessed as increase in gammaH2AX phosphorylation at S139 incubated for 24 hrs by immunofluorescence microscopy. The settings on record: read-out: IC50 (the source's name). The series is classed as functional, cell-based. In a few lines: as §2
Series [17] has as its system Quadruplex DNA. Kind of series: Stabilization of F-c-kit1-T quadruplex DNA (unknown origin) by measuring difference in melting temperature t1/2 by FRET assay. It counts as nucleic-acid assay. In a few lines: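 FRET melting of 0.2 μM prefolded FAM/TAMRA-labelled c-kit1 in 5 mM potassium phosphate pH 7.0 with 20 mM KCl, with ligand at 2 molar equiv. Unlabelled hairpin competitor added at 3 or 10 μM (15 or 50 equiv). FAM emission at 520 nm (excitation 492 nm) followed from 15 to 90 °C at 0.2 °C/min. ΔT1/2 versus no ligand. At least duplicate.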

Series [18] has as its target Quadruplex DNA. Kind of series: Displacement of thiazole orange from c-myc G4 quadruplex d(TTAGGGTTAGGGTTAGGGTTAGGGTT) DNA (unknown origin) assessed as relative affinity by fluorescent intercalator displacement assay. It counts as nucleic-acid assay. In a few lines:
as §4

Series [19] relates to U2OS. The series is described as follows: Cytotoxicity against human U2OS cells assessed as cell survival preincubated for 24 hrs with compound further incubated for 48 hrs in drug free medium by MTT assay. It counts as functional, cell-based. Summed up:
as §1
A general note: Tetrazolium assays rely on reduction of a dye to a coloured formazan, in cell work by metabolically active cells.

The target in series [20] is Quadruplex DNA. Kind of series: Binding affinity toc-myc G4 quadruplex d(TTAGGGTTAGGGTTAGGGTTAGGGTT) DNA (unknown origin) assessed as dissociation constant by Microscale thermophoresis analysis. It counts as nucleic-acid assay. In a few lines:
as §5

Structures are written as SMILES. pEC50, pIC50, pKd: −log10 of the molar value.

As a reminder, the pIC50 is the IC50 on a negative log10 scale, so that one unit is a factor of ten. `NCCOc1cc(C(=O)Nc2cc(OCCN)c3ccccc3n2)nc(C(=O)Nc2cc(OCCN)c3ccccc3n2)c1` [PYRIDOSTATIN]: the pIC50 in series [1] is 4.57.

By ΔTm is commonly meant the change in melting temperature against a reference sample. Regarding `N=C(N)N/N=C/c1c(-c2ccsc2)nc2ccn3c(C=O)c(-c4ccsc4)nc3n12`, the ΔTm in the series on Quadruplex DNA [2] came to 16.1 °C; in the series with Quadruplex DNA [3], 4.8 °C; in the series on Quadruplex DNA [4], 25.2 °C; in [5] it was 2.7 °C; in the series on Quadruplex DNA [6], 9.1 °C.

On to `N=C(N)N/N=C/c1c(-c2ccc(Cl)cc2)nc2n1ccc1nc(-c3ccc(Cl)cc3)c(/C=N/NC(=N)N)n12`, for which the thermal shift (ΔTm) in the series on Quadruplex DNA [2] is 11.1 °C; in the series on Quadruplex DNA [3] it was 4.1 °C; with Quadruplex DNA [4], > 30 °C; in series [5], 2.9 °C; in the series on Quadruplex DNA [6], 11.4 °C.

For `N=C(N)N/N=C/c1c(-c2ccc(Cl)cc2)nc2n1ccc1nc(-c3ccccc3)c(/C=N/NC(=N)N)n12`, the ΔTm was 20.1 °C with Quadruplex DNA [2]; 8.3 °C in the series with Quadruplex DNA [3]; > 30 °C in the series on Quadruplex DNA [4]; 2.6 °C in series [5]; 14.3 °C in the series with Quadruplex DNA [6].

As a reminder, the pKd is the negative decadic logarithm of the Kd, by convention in mol/L. As to `Cc1ccc(-c2nc3ccn4c(/C=N/NC5=NCCN5)c(-c5ccccc5)nc4n3c2/C=N/NC2=NCCN2)cc1`, the ΔTm in the series on Quadruplex DNA [2] is 15.2 °C; in the series on Quadruplex DNA [3], 5.3 °C; in series [8], 21.4 °C; in series [10] it was 20.2 °C; in the series on Quadruplex DNA [4] it was > 30 °C; in series [5], 1.1 °C. Moreover, the results for the ΔTm in the series on Quadruplex DNA [17] and in the series on Quadruplex DNA [6] were 22.4 °C and 9.1 °C, respectively. Moreover, the pIC50 is 4.54 in series [1]; 5.92 on Quadruplex DNA [9]; 5.89 at Quadruplex DNA [12]; 5.89 on Quadruplex DNA [18]; 3.97 in the series with U2OS [19]. In addition, the results for the “fold change (FC)” value (in the series on U2OS [7]; in series [13]; in the series on Quadruplex DNA [14]) were 1.45, 0.4 and 2.4, respectively. For the same compound, the negative-log Kd (pKd) on Quadruplex DNA [11] was 6.89; at Quadruplex DNA [15], 6.92. Also, in the series with U2OS [16], the pEC50 is 4.00.

Consider `Clc1ccc(-c2nc3n(ccc4nc(-c5ccccc5)c(/C=N/NC5=NCCN5)n43)c2/C=N/NC2=NCCN2)cc1`, for which the ΔTm with Quadruplex DNA [2] was 17.7 °C; in the series with Quadruplex DNA [3] it was 6.6 °C; in [8], 24.8 °C; in series [10], 23.8 °C; with Quadruplex DNA [4] it was 19.2 °C; in series [5], 1.2 °C. Besides, the ΔTm stood at 26.6 °C with Quadruplex DNA [17] and 10.6 °C with Quadruplex DNA [6]. Also, the pIC50 was 5.85 on Quadruplex DNA [9], 5.92 on Quadruplex DNA [12] and 5.89 at Quadruplex DNA [18]. For the same compound, the pKd on Quadruplex DNA [11] is 6.30; at Quadruplex DNA [15], 7.15; on Quadruplex DNA [20] it was 5.92.

For `Cc1ccc(-c2nc3n(ccc4nc(-c5ccc(C)cc5)c(/C=N/NC(=N)N)n43)c2/C=N/NC(=N)N)cc1`, the ΔTm in the series with Quadruplex DNA [2] is 18.5 °C; in the series with Quadruplex DNA [3] it was 5.5 °C; in the series on Quadruplex DNA [4], > 30 °C; in series [5], 4.1 °C; in the series on Quadruplex DNA [6], 15.6 °C.

On to `Cc1ccc(-c2nc3n(ccc4nc(-c5ccccc5)c(/C=N/NC5=NCCN5)n43)c2/C=N/NC2=NCCN2)cc1`, for which the shift in melting temperature (ΔTm) was 21.4 °C in the series with Quadruplex DNA [2]; 6.2 °C with Quadruplex DNA [3]; > 30 °C in the series with Quadruplex DNA [4]; 2.2 °C in series [5]; 13.1 °C in the series with Quadruplex DNA [6].
